Results on 5 compounds are retold here after ChEMBL document CHEMBL4007411, “Design, Synthesis, and Biological Evaluation of Coupled Bioactive Scaffolds as Potential Anticancer Agents for Dual Targeting of Dihydrofolate Reductase and Thioredoxin Reductase” (J Med Chem, 2017).

Activity calls are given as the source filed them. The calls are words filed in the database; no cut-off is given here.

One series addresses T1, Dihydrofolate reductase (Homo sapiens, UniProt P00374).
T1 sequence (P00374 whole entry): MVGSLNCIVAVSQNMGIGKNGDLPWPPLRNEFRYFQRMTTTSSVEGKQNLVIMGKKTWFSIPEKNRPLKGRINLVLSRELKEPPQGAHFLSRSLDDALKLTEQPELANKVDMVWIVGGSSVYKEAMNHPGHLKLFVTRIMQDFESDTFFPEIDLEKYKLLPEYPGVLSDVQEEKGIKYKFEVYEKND
As to the kind of experiment: Inhibition of recombinant human DHFR assessed as reduction in conversion of DHF to THF measured every 30 secs for 6 mins by UV-Vis spectrophotometric method.

Series [1] has as its system HCT-116. The series is described as follows: Antiproliferative activity against human HCT116 cells after 72 hrs by MTT assay. In kind it is functional. The note with it: HCT-116, 72 h; for CC50: read-out: LC50 (the source's name). A digest of the protocol:
(§1)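 Cells kept in RPMI 1640 with 10% FBS, penicillin and streptomycin at 37°C and 5% CO2. Seeded at 1.0 x 10^4/well and left to adhere overnight. Serial dilutions made in medium from DMSO stocks. MTT at 400 µg/ml final for 4 h, read at T0 and after 72 h. Formazan dissolved in DMSO:glycine pH 10.5, A550. GI50 and LC50 interpolated from absorbance versus log concentration.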

The test system of the next series is MCF7. As to the kind of experiment: Antiproliferative activity against human MCF7 cells after 72 hrs by MTT assay. To be noted: MCF7, 72 h. In kind it is functional. The method in brief: as §1
In series [2] the target is T2, Dihydrofolate reductase (Homo sapiens) (UniProt P00374).
T2 sequence (whole entry): T1 sequence (P00374 whole entry)
The series is described as follows: Inhibition of DHFR in human HCT116 cell lysate assessed as reduction in conversion of DHF to THF after 16 hrs. The method in brief: (§2)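 HCT116 cells treated 16 h at 0.001 to 1 µM or 40 to 70 µM, then lysed. 400 µg lysate protein in PBS with 50 µM DHF and 200 µM NADPH, with matching controls containing 1 µM methotrexate. A340 decrease followed over 15 min at room temperature. MTX-sensitive rate given as % of DMSO-treated cells. Mean of three independent experiments.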

Series [3] has as its target T3, Thioredoxin reductase 1, cytoplasmic (Homo sapiens) (UniProt Q16881).
T3 sequence (whole entry): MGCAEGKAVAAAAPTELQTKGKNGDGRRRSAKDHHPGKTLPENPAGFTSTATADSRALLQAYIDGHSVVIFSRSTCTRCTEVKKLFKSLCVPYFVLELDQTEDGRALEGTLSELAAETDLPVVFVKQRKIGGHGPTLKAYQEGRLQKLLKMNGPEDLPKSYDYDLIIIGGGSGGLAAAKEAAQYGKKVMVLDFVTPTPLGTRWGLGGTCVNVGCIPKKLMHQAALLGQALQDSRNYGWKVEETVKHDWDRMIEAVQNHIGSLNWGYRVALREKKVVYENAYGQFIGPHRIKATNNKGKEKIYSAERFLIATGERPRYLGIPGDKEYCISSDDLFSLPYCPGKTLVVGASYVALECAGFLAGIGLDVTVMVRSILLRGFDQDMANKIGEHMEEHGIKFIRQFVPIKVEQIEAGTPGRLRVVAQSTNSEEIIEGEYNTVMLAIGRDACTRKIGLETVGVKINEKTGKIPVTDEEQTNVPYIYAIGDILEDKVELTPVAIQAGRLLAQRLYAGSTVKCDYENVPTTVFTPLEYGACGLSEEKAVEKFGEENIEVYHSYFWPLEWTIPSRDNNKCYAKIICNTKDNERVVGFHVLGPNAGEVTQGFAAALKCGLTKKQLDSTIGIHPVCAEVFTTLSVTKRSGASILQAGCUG
As to the kind of experiment: Inhibition of thioredoxin reductase in human HCT116 cell lysate using thioredoxin as substrate at 40 to 70 uM after 16 hrs by end point insulin assay method. The method in brief:
(§3)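 HCT116 cells treated 16 h at 0.001 to 1 µM or 40 to 70 µM, then lysed. Stopped with 1 mM DTNB and 240 µM NADPH in 6 M guanidine HCl and Tris pH 8.0, read at A412. Given as % of DMSO-treated cells. Mean of three experiments.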

Series [4] deals with T3, Thioredoxin reductase 1, cytoplasmic (Homo sapiens). As to the kind of experiment: Inhibition of thioredoxin reductase in human HCT116 cell lysate using thioredoxin as substrate at 0.001 to 1 uM after 16 hrs by end point insulin assay method.
The target of series [5] is T4, Thioredoxin reductase 1, cytoplasmic (Rattus norvegicus, UniProt O89049).
T4 sequence (O89049 whole entry): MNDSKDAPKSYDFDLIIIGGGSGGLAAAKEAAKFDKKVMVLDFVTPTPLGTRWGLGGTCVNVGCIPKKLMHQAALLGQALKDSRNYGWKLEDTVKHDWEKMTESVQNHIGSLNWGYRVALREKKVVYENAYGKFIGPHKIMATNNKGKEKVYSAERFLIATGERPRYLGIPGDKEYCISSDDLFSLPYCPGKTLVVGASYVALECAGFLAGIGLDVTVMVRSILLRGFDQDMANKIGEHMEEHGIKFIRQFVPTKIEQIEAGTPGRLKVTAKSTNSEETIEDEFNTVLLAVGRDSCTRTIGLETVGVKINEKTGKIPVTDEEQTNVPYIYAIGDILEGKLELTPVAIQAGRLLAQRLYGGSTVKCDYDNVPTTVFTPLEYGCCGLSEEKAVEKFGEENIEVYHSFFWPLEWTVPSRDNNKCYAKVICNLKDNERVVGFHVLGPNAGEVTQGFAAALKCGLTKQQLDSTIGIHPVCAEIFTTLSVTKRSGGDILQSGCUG
The series is described as follows: Inhibition of […] thioredoxin reductase after 30 mins by DTNB reduction assay. The note with it: read-out: IC50. A digest of the protocol:
(§4)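 Rat liver TrxR at 2.1 units/ml preincubated with a range of test concentrations and 200 µM NADPH in 50 mM Tris-HCl, 1 mM EDTA, pH 7.5, at room temperature for 30 or 60 min. Equal volume of buffer with 5 mM DTNB and 200 µM NADPH then added. A412 followed over 2 min. Activity as % of vehicle Vmax; IC50 from log concentration plot.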

In series [6] the target is T4, Thioredoxin reductase 1, cytoplasmic. The series is described as follows: Inhibition of […] thioredoxin reductase after 60 mins by DTNB reduction assay. To be noted: read-out: IC50. The method in brief: as §4
Series [7] has as its target T2, Dihydrofolate reductase (Homo sapiens). As to the kind of experiment: Inhibition of DHFR in human HCT116 cell lysate assessed as reduction in conversion of DHF to THF at 40 to 70 uM after 16 hrs. The method in brief: as §2
Series [8] deals with HCT-116. The series is described as follows: Upregulation of DHFR protein levels in human HCT116 cell lysate at 40 to 70 uM after 16 hrs by Western blot analysis. The class given is functional, cell-based. The method in brief: (§5)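 HCT116 plated at 1.5 x 10^6 per 100 mm plate, grown 48 h, then treated 16 h at 40 to 70 µM. Adherent and floating cells pooled and lysed in Triton X-100 buffer with protease inhibitors. Lysates cleared and protein measured by Bradford. Equal protein run on SDS-PAGE and blotted. DHFR or TrxR detected by ECL, β-actin antibody also used. Three independent experiments.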
In general terms: In western blotting, separated proteins are transferred to a membrane and probed.

The target of series [9] is T3, Thioredoxin reductase 1, cytoplasmic (Homo sapiens). The series is described as follows: Inhibition of thioredoxin reductase in human HCT116 cell lysate using thioredoxin as substrate after 16 hrs by end point insulin assay method. The method in brief: as §3
Series [10] deals with HCT-116. The series is described as follows: Effect on thioredoxin reductase protein levels in human HCT116 cell lysate at 40 to 70 uM after 16 hrs by Western blot analysis. The class given is cell-based. To be noted: hct-116, 16 h. The method in brief:
as §5

Series [11] concerns the target T2, Dihydrofolate reductase (Homo sapiens). To be noted: 0.0001 to 1 uM.

In the case of `NC1=NC2(CCCC2)N(OCCCOc2ccccc2)C(N)=N1`, at Dihydrofolate reductase, the IC50 (in general, the concentration at which inhibition is half-maximal) was 0.0199 µM. For the same compound, in the series with HCT-116 [1], the GI50 (commonly the concentration that inhibits growth by half) worked out at 0.021 µM and the CC50 is over 100 µM. In the series on MCF7, this compound came in with a GI50 of 0.077 µM and an LC50 (concentration killing 50% of cells present at T0) of 90.8 µM. For the same compound, in series [2], the inhibition result was “Dose-dependent effect”. In addition, the inhibition result in series [3] is “inactive”. Besides, the inhibition result in series [4] is “inactive”.
As to `Cl.NC1=NC2(CCCC2)N(OCCCCOc2cccc(C(=O)/C=C/c3ccccc3)c2)C(N)=N1`, the IC50 at Dihydrofolate reductase came to 0.0026 µM; in series [5], 9.2 µM; in series [6] it was 5.9 µM. Besides, the 50% growth inhibitory concentration (GI50) in the series on HCT-116 [1] was 0.116 µM; with MCF7, 0.127 µM. Also, in the series with HCT-116 [1], the CC50 was 13.5 µM. This compound also displayed an LC50 (concentration killing 50% of cells present at T0) in the series with MCF7 of 9.7 µM. The inhibition result in series [2] and in series [9] was “Dose-dependent effect” each time. Moreover, in [7], the inhibition entry is “Active”. In addition, the result in the series on HCT-116 [8] was Active. Besides, the Activity entry in the series on HCT-116 [10] is recorded as “Non-Toxic”. Moreover, the inhibition result in series [4] was “inactive”.
On to `O=C(/C=C/c1ccccc1)c1ccccc1` [CHALCONE], for which the IC50 in series [5] came to 46.4 µM; in series [6] it was 26.7 µM. In series [3], the inhibition result was “Active”. Further, the inhibition entry in [11] and in series [4] was “inactive” each time.
Consider `CC1(C)N=C(N)N=C(N)N1OCCCOc1ccccc1`, for which the IC50 at Dihydrofolate reductase came to 0.0053 µM. In addition, in the series with HCT-116 [1], the GI50 stood at 0.036 µM and the CC50 was over 100 µM. In the series on MCF7, growth was halved (GI50) at 0.107 µM and the LC50 (concentration killing 50% of cells present at T0) was over 100 µM. Also, the inhibition result in series [2] was “Dose-dependent effect”. The inhibition result in [3] was “inactive”. The inhibition entry in [4] was “inactive”.
Take `Cl.NC1=NC2(CCCC2)N(OCCCOc2cccc(C(=O)/C=C/c3ccccc3)c2)C(N)=N1`: the IC50 at Dihydrofolate reductase turned out to be 0.0061 µM; in series [5], 7.5 µM; in series [6] it was 4.6 µM. For the same compound, the GI50 was found to be 0.026 µM in the series with HCT-116 [1] and 0.08 µM in the series on MCF7. Besides, in the series on HCT-116 [1], the CC50 was 14.1 µM. This compound also registered an LC50 (concentration killing 50% of cells present at T0) in the series with MCF7 of 11.2 µM. The inhibition result in series [2] and in [9] was “Dose-dependent effect” in each case. For the same compound, in [7], the inhibition entry was “Active”. Moreover, the outcome in the series with HCT-116 [8] was Active. In addition, the Activity result in the series on HCT-116 [10] is reported as “Non-Toxic”. Besides, in [4], the inhibition result is “inactive”.
